Source: PubChem
This is a sample that favours compounds with a hit; in the whole collection about 2.2% have one here.
DENV2 CPE = inhibitors of DENV2 cytopathic effect; CPE inhibition, % at 9.99 µM; 350,000 compounds, 1.7% hits; DENV2-infected cells, cytopathic effect rescue, plate reader; in the data active = CPE inhibition above about 20%, passing the limit was not always enough; inconclusive = no clear call, values can overlap the other calls; tested in BHK-21 cells;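 note: 0% = median of neutral control wells and 100% = median of positive control wells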
C2C12 statin = suppression of simvastatin myotoxicity | C2C12 myotubes + simvastatin, ATP luminescence, 48 h; scaled: DMSO 0, geranylgeraniol control 100 | 330,000 compounds, 0.78% hits | AID 602340 | rescue of ATP level, % at 7.49 µM;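 active = mean ATP rescue above about 67%, or every replicate alone reaching that limit, limit read from the data, passing the limit was not always enough; inconclusive = no clear call, values can overlap the other calls; inactive = mean under the limit and some replicate under it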;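 note: myotubes were challenged with 10 µM simvastatin during compound exposure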
E-selectin induc = E-selectin induction on HUVECs; P16581; HUVEC E-selectin immunofluorescence imaging; normalized: neutral wells 0, TNF-alpha wells 100; activation, % at 7.58 µM; 260,000 compounds, 0.37% hits; AID 686992;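 active = mean E-selectin-positive cell signal at least 10% of the positive control, reached in at least 60% of replicates, without over 20% cell loss; inconclusive = no rule given, readout overlaps actives, possibly toxicity-flagged; inactive = the rest, including those meeting only one limit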
Target sequence (P16581 whole entry, looked up): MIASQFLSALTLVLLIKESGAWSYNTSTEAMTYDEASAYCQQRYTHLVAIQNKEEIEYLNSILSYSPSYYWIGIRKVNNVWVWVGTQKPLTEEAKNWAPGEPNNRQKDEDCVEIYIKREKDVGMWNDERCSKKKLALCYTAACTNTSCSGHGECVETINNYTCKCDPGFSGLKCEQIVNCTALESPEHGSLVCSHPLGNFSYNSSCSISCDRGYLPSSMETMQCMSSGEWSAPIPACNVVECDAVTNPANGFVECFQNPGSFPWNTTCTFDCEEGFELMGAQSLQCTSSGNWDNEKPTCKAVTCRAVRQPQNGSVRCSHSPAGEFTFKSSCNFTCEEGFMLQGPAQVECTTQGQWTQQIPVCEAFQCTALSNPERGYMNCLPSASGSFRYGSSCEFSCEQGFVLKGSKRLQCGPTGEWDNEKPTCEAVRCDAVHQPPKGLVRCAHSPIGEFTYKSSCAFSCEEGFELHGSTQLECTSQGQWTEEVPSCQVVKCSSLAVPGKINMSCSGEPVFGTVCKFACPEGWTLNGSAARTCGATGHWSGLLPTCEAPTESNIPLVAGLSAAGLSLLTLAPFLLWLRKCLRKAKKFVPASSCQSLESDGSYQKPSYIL
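Assay system: HUVEC, human umbilical vein endothelial cells / Amount: 3,000 HUVEC/well / Controls: TNF-alpha positive control, DMSO neutral control / Compound dosing: single concentration / Medium: EGM-2 over gelatin coat / Evaluation: percent E-selectin-positive cells / Signal: immunofluorescence imaging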
Starred values were filed as active, the others as inactive; ? = inconclusive; . = no result shown.

SMILES	DENV2 CPE	C2C12 statin	E-selectin induc
COc1ccc(CNC(=O)C[C@H]2C(=O)N(Cc3ccccc3)C[C@@H]2Cc2ccccc2)cc1	30*	16	0
C[C@H]1CCCCO[C@@H](CN(C)C(=O)Nc2ccc(F)cc2)[C@@H](C)CN([C@@H](C)CO)C(=O)c2cc(NC(=O)c3ccncc3)ccc2O1	-6	.	0
CCS(=O)(=O)N[C@@H]1C=C[C@H](CC(=O)NCc2ccc(Cl)cc2)O[C@H]1CO	-6	-2	0
C[C@H]1CN([C@@H](C)CO)C(=O)c2cccc(NS(=O)(=O)c3ccc(F)cc3)c2O[C@H]1CN(C)S(=O)(=O)c1ccc(F)cc1	-7	-14	0
C[C@@H]1CN([C@H](C)CO)C(=O)Cc2cc(NC(=O)CCN3CCOCC3)ccc2O[C@H]1CN(C)S(=O)(=O)c1ccc(Cl)cc1	1	1	0
CN1CCN(c2ncnc3c2ncn3[C@H]2CN(Cc3ccc(Cl)cc3)C[C@@H](CO)O2)CC1	35*	0	.
N#Cc1ccc(C(=O)Nc2cc(-c3ccccc3)nn2-c2ccccc2)cc1	-3	1	0
CO[C@@H]1CN(C)C(=O)c2ccc(NC(=O)Nc3cccc(F)c3)cc2OC[C@@H](C)N(C(C)=O)C[C@H]1C	109*	5	0
COc1ccc(NC(=O)Nc2ccc3c(c2)C(=O)N([C@@H](C)CO)C[C@H](C)[C@H](CN(C)S(=O)(=O)c2ccc(OC)cc2)O3)cc1	-5	-45	-1
O=C(Nc1ccn(CC(=O)N2CCN(c3ccccn3)CC2)c(=O)n1)OCc1ccccc1	119*	-3	0
Cc1cc(C(=O)Nc2cccc3c2O[C@H](CN(C)C(=O)Nc2ccc4c(c2)OCO4)[C@H](C)CN([C@H](C)CO)C3=O)n(C)n1	13	-23	-1
C[C@H](CO)N1C[C@H](C)[C@H](CN(C)Cc2ccc(C(=O)O)cc2)Oc2c(NC(=O)Nc3cccc4ccccc34)cccc2C1=O	2	-5	.
C[C@@H]1CN([C@@H](C)CO)C(=O)c2cc(NC(=O)Nc3ccc4c(c3)OCO4)ccc2O[C@@H]1CN(C)S(=O)(=O)c1ccccc1	-5	.	-3
N#CCSc1ccccc1NC(=O)CN1C(=O)C(=O)N(Cc2ccccc2)C1=O	41*	.	0
CCOc1c2ccc(C(=O)NCc3ccc4c(c3)OCO4)cc2nn1CC	32*	-18	0
C[C@@H]1CN([C@H](C)CO)C(=O)c2cccc(NC(=O)C3CCOCC3)c2O[C@@H]1CN(C)Cc1ccc(C(=O)O)cc1	-2	7	-4
Cc1cc(CNC(=O)[C@H]2C[C@@H]2[C@H](NP(=O)(c2ccccc2)c2ccccc2)c2ccccc2)nn1C	-8	.	0
C[C@H]1CN([C@@H](C)CO)C(=O)c2cc(-c3ccccc3)cnc2O[C@@H]1CN(C)C(=O)c1ccccc1F	?	12	0
COCC(=O)Nc1ccc2c(c1)OC[C@H](C)N(C(=O)CC1CC1)C[C@H](C)[C@H](OC)CN(C)C2=O	31*	2	0
CN1CCN(C(=O)C2=C[C@@H](C3CC3)C[C@@H](OCCCCO)O2)CC1	-3	.	.
C[C@@H]1CCCCO[C@H](CN(C)S(=O)(=O)c2ccc(F)cc2)[C@@H](C)CN([C@@H](C)CO)C(=O)c2cc(NC(=O)Cc3ccccc3)ccc2O1	-14	-90	0
CCCC#Cc1ccc([C@@H]2[C@H](CO)N3C(=O)CN(C(=O)c4ccc(F)cc4)C[C@@H]23)cc1	-5	.	1
Cc1cccc(S(=O)(=O)N2CCCCN3[C@H](CO)[C@H](c4ccc(-c5ccncc5)cc4)[C@@H]3C2)c1	33*	53	-1
COc1ccc(S(=O)(=O)N2CCCc3nc(C)c(C)cc32)cc1	-7	.	0
CCCC(=O)Nc1ccc2c(c1)OC[C@H](C)N(CC1CCCC1)C[C@H](C)[C@@H](OC)CN(C)C2=O	16	32	0
SMILES	DENV2 CPE	C2C12 statin	E-selectin induc
COc1ccccc1-n1nnnc1SCC(=O)Nc1ccccc1	12	2	.
CNC[C@H]1Oc2c(NC(=O)c3ccncc3)cccc2C(=O)N([C@H](C)CO)C[C@@H]1C	8	-6	0
Cc1ccc(C(=O)NCC(=O)Nc2ccc(S(=O)(=O)Nc3cc(C)nc(C)n3)cc2)cc1	56*	16	.
COc1cc2c(cc1OC)CN(C(=O)c1ccc(-c3ccccc3)cc1)CC2	-5	-18	0
O=C(C[C@H]1C=C[C@H](NS(=O)(=O)c2ccccc2)[C@H](CO)O1)NCCN1CCCCC1	-6	-7	0
Clc1cccc(Cc2c(-c3cccc(Br)c3)nc3ccc(Cl)cn23)c1	-2	0	0
CCC(=O)N1CC[C@H]2[C@H](CO)Nc3ccc(C#Cc4ccc(OC)cc4)cc3[C@H]21	56*	.	1
CCCCNC(=O)c1onc(CSc2cccc(OCC)c2)c1C(=O)O	24*	-2	0
CCC(=O)N1CCCCN2[C@H](CO)[C@H](c3ccc(C#Cc4cccnc4)cc3)[C@H]2C1	-1	1	0
COc1ccc(C#Cc2ccc([C@H]3[C@@H](CO)N4CCCCN(C(=O)c5ccncc5)C[C@@H]34)cc2)cc1	59*	53	0
CCC(=O)N(C)C[C@@H]1Oc2ncc(-c3ccccc3OC)cc2C(=O)N([C@H](C)CO)C[C@@H]1C	-3	-5	0
CCC(C)Sc1ccc([C@@H]2[C@@H]3C(=O)N(C)C(=O)[C@@H]3[C@]3(C(=O)OC)CCCCN23)cc1OC (some centres undefined)	-11	1	0
C[C@@H]1CCCCO[C@@H](CN(C)C(=O)Cc2ccccc2)[C@H](C)CN([C@H](C)CO)C(=O)c2cc(NS(=O)(=O)c3cccs3)ccc2O1	61*	.	0
Cc1cccc(-c2ccc(C3[C@@H]4CN(C(=O)Cc5ccncc5)C[C@H]3N4)cc2)c1 (some centres undefined)	-5	.	0
C[C@@H]1CN([C@@H](C)CO)C(=O)c2cc(N(C)C)ccc2O[C@@H]1CN(C)C(=O)Nc1cccc2ccccc12	-3	40	39*
O=C(O)C[C@H]1C[C@@H]2c3cc(NC(=O)Nc4ccc(F)cc4)ccc3O[C@@H]2[C@@H](CO)O1	0	-3	0
COc1ccc(-c2cn(CC[C@@H]3CC[C@@H](NC(=O)Cc4ccccn4)[C@@H](CO)O3)nn2)cc1	12	-4	2
O=C(NCC1CC1)c1onc(CSc2ccc(F)c(F)c2)c1C(=O)NCC1CC1	64*	-6	0
C[C@H](c1ccccc1)N1C[C@@H](COCc2ccccc2)Oc2cccc(Oc3ccccc3)c2S1(=O)=O	0	.	0
CC(C)(C)C(=O)N1CCN(c2ccnc3cc(Cl)ccc23)CC1	8	-11	.
CC1=CC(C)(C)n2c(O)c(N=N)c3cc(C)cc1c32	49*	.	-1
C[C@H](CO)N1C[C@H](C)[C@H](CN(C)C(=O)C2CC2)Oc2cc(C#Cc3ccncc3)ccc2S1(=O)=O	3	39	2
Cc1ccc(S(=O)(=O)Nc2ccc3c(c2)CC(=O)N([C@H](C)CO)C[C@H](C)[C@@H](CN(C)C)O3)cc1	-3	11	0
COc1cccc(-c2ccc3c(c2)[C@@H]2[C@@H](CCN2S(=O)(=O)c2ccccc2OC)[C@H](CO)N3C)c1	-17	-1	0
O=C(C[C@H]1CC[C@H]2[C@@H](COC[C@@H](O)CN2S(=O)(=O)c2ccc(Cl)cc2)O1)N[C@H]1CCN(Cc2ccccc2)C1	?	-6	0
C[C@H](CO)N1C[C@H](C)[C@H](CN(C)S(=O)(=O)c2ccc(Cl)cc2)OCc2cn(nn2)CCCC1=O	.	9	0
